# Apaf-1 inh = human Apaf-1 inhibition | hit rate 0.71% among 330,000 | reconstituted apoptosome caspase-3 activity, DEVD-Rh110 fluorescence | inhibition, % at 20 µM | O14727; active = inhibition of at least 40% at 20 µM;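 note: plate controls were DMSO wells for no effect and DEVD-CHO caspase inhibitor wells for full effect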
#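 Assay system – apoptosome proteins · Medium – Hepes buffer, pH 7.5 · Also added – cytochrome c with DEVD-Rh110 · Timing – 30 min compound preincubation, 50 min activation, room temperature · Detection – Rh110 fluorescence, excitation 480 nm, emission 540 nm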
# DTT redox prof = compounds producing H2O2 with reducing agent – biochemical, NIH compound library profiling, artefact control for MLSCN library redox annotation, primary screen; DTT-dependent redox cycling H2O2, phenol red/HRP absorbance; 100% = 100 µM peroxide control, 0% = buffer; activation, % at 10 µM; hit rate 0.03% among 200,000; AID 878;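 active = activation of at least 50% relative to the plate's high and low controls in the primary single-dose screen; inactive = activation below 50%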;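 note: compound incubated with DTT at 0.8 mM final as the reducing agent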
# HKDC1 inhibitor = HKDC1 (human) hexokinase inhibition | recombinant HKDC1, G6PDH/diaphorase resazurin coupled fluorescence | inhibition, % at 20 µM | hit rate 0.16% among 340,000;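 active = inhibition above about 35% when tested at 20 µM, limit read from the data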;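 note: plate controls were DMSO wells with enzyme for no effect and DMSO wells lacking enzyme for full effect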
#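 Assay system – recombinant HKDC1 (HK5) hexokinase enzyme, produced in-house · Input – HKDC1 at 5 µg/mL · Reagent – glucose plus 1 mM ATP as hexokinase substrates · Timing – 90 min reaction incubation at room temperature, dark · Measured by – G6PDH/diaphorase-coupled fluorescence, 1 mM NADP, 100 µM resazurin, 525/613 nm · Benchmarks – DMSO-enzyme wells negative, buffer-substituted wells positive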
# GSTO1 counter = blocks human GSTO1 in RBBP9 counter-screen; hit rate 1.1% among 300,000; AID 1974; P78417; recombinant GSTO1, activity-based probe fluorescence polarization; inhibition, % at 5.96 µM;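 active = inhibition above the campaign mean inhibition plus 3 SD, cut at about 35% in these data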;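 note: 0% = GSTO1-1 with DMSO and 100% = wells lacking GSTO1-1 enzyme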
# SUMO HTRF inh = SUMOylation inhibition. AID 2006. P63279. HTRF SUMOylation assay, SAE1/SAE2 + UBC9, in vitro. hit rate 0.36% among 290,000. inhibition, % at 35 µM; in the data active = inhibition above about 50%, passing the limit was not always enough
# Target sequence (P63279 whole entry, looked up): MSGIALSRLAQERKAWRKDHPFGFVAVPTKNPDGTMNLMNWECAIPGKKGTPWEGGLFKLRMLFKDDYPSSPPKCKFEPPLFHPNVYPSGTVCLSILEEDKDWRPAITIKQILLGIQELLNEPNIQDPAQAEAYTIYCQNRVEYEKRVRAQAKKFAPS
# HKDC1 act conf2 = confirmation of human HKDC1 activators. shares compounds with HKDC1 inhibitor. recombinant HKDC1, G6PDH/diaphorase resazurin fluorescence; active compounds read low. inhibition, % at 20 µM. hit rate 14% among 740;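 active = inhibition at or below a set negative limit, negative inhibition meaning the enzyme was activated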
# * hit, by the source's call; . = not tested or not shown; ! = not active in a repeat. The list is not random: actives were taken first. Their share in the collection is about 1.4%.
SMILES,Apaf-1 inh,DTT redox prof,HKDC1 inhibitor,GSTO1 counter,SUMO HTRF inh,HKDC1 act conf2
Cc1ccc(S(=O)(=O)N[C@H](C(=O)OCC(=O)NC(=O)c2cccn2C)C(C)C)cc1,.,.,-4,.,.,.
CC(=NNC(=S)N1CCCCC1)c1cccc(C)n1,.,.,-40,.,.,-40*
O=C(CC1(O)C(=O)c2ccccc2C1=O)c1ccccc1,12,0,-5,0,2,.
C[c-]1[c-](C)[c-](C)[c-](C)[c-]1C.[Fe].c1cc2nccc(N3CCCC3)[c-]2c1 (configuration not stated),33,.,49*!,-3,42,-2
O=c1cc(O)sc2ccccc12,-8,1,43*,-9,10,-16
CC1(OC(=O)CCc2ccccc2)C(=O)C=C2C=C(c3ccc(C#N)cc3)N(Cc3ccccc3)C=C2C1=O (configuration not stated),13,.,36*,28,9,-9
Cc1ccc(S(=O)(=O)N2CCN(C(=O)CN3C(=O)NC4(CCCCC4)C3=O)CC2)c(C)c1,4,.,38*,7,.,-18
COc1ccc(NC(=O)Cn2c(=O)oc3cc(S(=O)(=O)N4CCCC4)ccc32)cc1,1,.,-4,4,8,.
CC(C)Cn1c(N)c(C(=O)NCCN2CCOCC2)c2nc3ccccc3nc21,-4,0,0,-2,29,.
COC(=O)c1ccc2c(c1)C(C)(C)C(/C=C/c1ccccc1O)=[N+]2C,9,-3,38*,-200,-2,7
O=C(O)CC1c2ccccc2CCN1S(=O)(=O)c1cccs1 (configuration not stated),-22,.,-4,9,.,.
COc1ccc(-c2csc(Nc3ccc(S(N)(=O)=O)cc3)n2)cc1,0,0,-42,4,-28,-25
CCCCCC(=O)Nc1cc(S(=O)(=O)O)cc2cc(S(=O)(=O)O)cc(O)c12,.,.,33,.,.,19
CN1CCCc2cc(C=O)ccc21,2,0,2,7,33,.
CCN(C(=O)COC(=O)c1ccc([N+](=O)[O-])o1)c1cccc2ccccc12,18,.,-4,.,.,.
COC(=O)c1c(NC(C)=O)sc(Cc2ccccc2)c1C,4,1,-77,3,-6,-38*
CCn1cc2nc(SCC(=O)Nc3ccccc3F)n(Cc3ccccc3)c(=O)c2n1,-1,.,2,0,-10,.
CCCn1c(NC(=O)CCS(=O)(=O)c2ccc(C)cc2)nc2ccccc21,13,.,-1,-5,.,.

# Assay outcomes as filed in PubChem BioAssay.
